From ChEMBL document CHEMBL4052644, “Synthesis of novel benzylidene analogues of betulinic acid as potent cytotoxic agents” (Eur J Med Chem, 2017)

How the values were obtained:
SK-MEL-2 = experiment: Cytotoxicity against human SK-MEL-2 cells assessed as reduction in cell viability; assay type: functional, cell-based
DLD-1 = experiment: Cytotoxicity against human DLD1 cells assessed as cell growth inhibition after 18 hrs; assay type: functional, cell-based; details: DLD-1, 18 h
A549 [1] = experiment: Growth inhibition of human A549 cells at 10 uM after 48 hrs by SRB assay relative to control; assay type: functional; details: A549, 48 h, read-out: GI
Summary of the method: (§1)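 Primary SRB screen of every compound at a single concentration of 10 µM. Growth inhibition is expressed relative to control.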

HCT-116 [2] = experiment: Induction of morphological changes in human HCT116 cells assessed as cell growth arrest after 24 hrs by phase contrast microscopic method; assay type: functional, cell-based
Summary of the method: (§2)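 HCT 116 cells were treated at 0.7, 1.4, 2.0 and 2.5 µM for 24 h, then examined under a phase contrast microscope for growth arrest and morphological change.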

HCT-116 [3] = experiment: Induction of morphological changes in human HCT116 cells assessed as change in cell morphology after 24 hrs by phase contrast microscopic method; assay type: functional, cell-based; summary of the method: as §2
[4] = Selectivity index, ratio of IC50 for human FR2 cells to IC50 for human PC3 cells; assay type: functional
Summary of the method: (§3)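 Selectivity index is the IC50 in normal breast epithelial fR2 cells divided by the IC50 in each cancer line. All IC50 values come from the SRB assay.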

PC-3 [5] = experiment: Cytotoxicity against human PC3 cells assessed as reduction in cell viability after 48 hrs by SRB assay; assay type: functional, cell-based; details: PC-3, 48 h
Summary of the method: (§4)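 SRB assay. Compounds active at 10 µM in the primary screen were retested at 1, 2.5 and 5 µM, and IC50 was calculated from these concentrations. The normal breast epithelial line fR2 was tested alongside the cancer lines.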

A549 [6] = experiment: Cytotoxicity against human A549 cells assessed as reduction in cell viability after 48 hrs by SRB assay; assay type: functional, cell-based; details: A549, 48 h; summary of the method: as §4
[7] = Selectivity index, ratio of IC50 for human FR2 cells to IC50 for human MCF7 cells; assay type: functional; summary of the method: as §3
[8] = Selectivity index, ratio of IC50 for human FR2 cells to IC50 for human HCT116 cells; assay type: functional; summary of the method: as §3
HCT-116 [9] = experiment: Growth inhibition of human HCT116 cells at 10 uM after 48 hrs by SRB assay relative to control; assay type: functional; details: HCT-116, 48 h, read-out: GI; summary of the method: as §1
HCT-116 [10] = experiment: Cytotoxicity against human HCT116 cells assessed as reduction in cell viability after 48 hrs by SRB assay; assay type: functional, cell-based; details: HCT-116, 48 h; summary of the method: as §4
[11] = Cytotoxicity against human FR2 cells assessed as reduction in cell viability after 48 hrs by SRB assay; assay type: cell-based; details: FR2, 48 h; summary of the method: as §4
MIA PaCa-2 [12] = experiment: Cytotoxicity against human MIAPaCa2 cells assessed as reduction in cell viability after 48 hrs by SRB assay; assay type: functional, cell-based; details: MIA PaCa-2, 48 h; summary of the method: as §4
MIA PaCa-2 [13] = experiment: Growth inhibition of human MIAPaCa2 at 10 uM after 48 hrs by SRB assay relative to control; assay type: functional; details: MIA PaCa-2, 48 h, read-out: GI; summary of the method: as §1
HCT-116 [14] = experiment: Antiproliferative activity against human HCT116 cells assessed as reduction in colony formation after 14 days by crystal violet staining based clonogenic assay; assay type: functional, cell-based
Summary of the method: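 HCT 116 cells were treated at 0.7, 1.4 and 2.8 µM. Colonies formed over 14 days of treatment and were compared with untreated control.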

MCF7 [15] = experiment: Cytotoxicity against human MCF7 cells assessed as reduction in cell viability after 48 hrs by SRB assay; assay type: functional, cell-based; details: MCF7, 48 h; summary of the method: as §4
MCF7 [16] = experiment: Growth inhibition of human MCF7 cells at 10 uM after 48 hrs by SRB assay relative to control; assay type: functional; details: MCF7, 48 h, read-out: GI; summary of the method: as §1
PC-3 [17] = experiment: Growth inhibition of human PC3 cells at 10 uM after 48 hrs by SRB assay relative to control; assay type: functional; details: PC-3, 48 h, read-out: GI; summary of the method: as §1
[18] = Selectivity index, ratio of IC50 for human FR2 cells to IC50 for human MIAPaCa2 cells; assay type: functional; summary of the method: as §3
HCT-116 [19] = experiment: Antimigratory activity in human HCT116 cells assessed as inhibition of wound closure after 24 hrs by wound healing assay; assay type: functional, cell-based
Summary of the method: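 HCT 116 monolayers were scratched, then treated at 1.4, 2.0 and 2.5 µM for 24 h. Wound area was measured at 0 and 24 h. Migration was derived from the recovered scratch area relative to 0 h and to the matching control.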

[20] = Selectivity index, ratio of IC50 for human FR2 cells to IC50 for human A549 cells; assay type: functional; summary of the method: as §3
HCT-116 [21] = experiment: Induction of mitochondrial membrane potential loss in human HCT116 cells after 24 hrs by rhodamine-123 dye based fluorescence microscopy; assay type: functional, cell-based
Summary of the method: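 HCT-116 cells were treated at 0.7, 1.4, 2.0 and 2.5 µM and stained with rhodamine-123. Loss of membrane potential was read as a decrease in fluorescence compared with untreated cells.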

A549 [22] = experiment: Growth inhibition of human A549 cells after 18 hrs; assay type: functional, cell-based; details: A549, 18 h
Summary of the method: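 Sulforhodamine B (SRB) assay on A-549 human lung cancer cells. Compounds were first screened at 10 µM. Those active at 10 µM were retested at 1, 2.5 and 5 µM, and IC50 was calculated from these concentrations.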

SMILES	inhibition of growth at 10 µM (A549 [1]) [%]	Ratio IC50 [4]	IC50 (PC-3 [5]) [µM]	IC50 (A549 [6]) [µM]	Ratio IC50 [7]	Ratio IC50 [8]	inhibition of growth at 10 µM (HCT-116 [9]) [%]	IC50 (HCT-116 [10]) [µM]	IC50 [11] [µM]	IC50 (MIA PaCa-2 [12]) [µM]	inhibition of growth at 10 µM (MIA PaCa-2 [13]) [%]	IC50 (MCF7 [15]) [µM]	inhibition of growth at 10 µM (MCF7 [16]) [%]	inhibition of growth at 10 µM (PC-3 [17]) [%]	Ratio IC50 [18]	Ratio IC50 [20]	other results
CC(C)[C@@H]1CC[C@]2(C(=O)O)CC[C@]3(C)[C@H](CC[C@@H]4[C@@]5(C)C=C(C#N)C(=O)C(C)(C)[C@@H]5CC[C@]43C)[C@@H]12																	IC50 (SK-MEL-2): 810 nM
CC(C)[C@@H]1CC[C@]2(C(=O)O)CC[C@]3(C)[C@H](CC[C@@H]4[C@@]5(C)C=C(Cl)C(=O)C(C)(C)[C@@H]5CC[C@]43C)[C@@H]12																	IC50 (SK-MEL-2): 130 nM
C=C(C)[C@@H]1CC[C@]2(COC(C)=O)CC[C@]3(C)[C@H](CC[C@@H]4[C@@]5(C)CC[C@H](O[C@H]6O[C@H](CO)[C@@H](O)[C@H](O)[C@H]6O)C(C)(C)[C@@H]5CC[C@]43C)[C@@H]12																	IC50 (DLD-1): 4.45 µM
C=C(C)[C@@H]1CC[C@]2(C(=O)O)CC[C@]3(C)[C@H](CC[C@@H]4[C@@]5(C)C/C(=C\c6ccc([N+](=O)[O-])cc6)[C@H](O)C(C)(C)[C@@H]5CC[C@]43C)[C@@H]12	73	10.5	1.6	1.5	4.8	12.35	92	1.36	16.8	3.2	81	3.5	85	56	5.25	11.2	Activity (HCT-116 [2]): Dose-dependent effect; Activity (HCT-116 [3]): Dose-dependent effect; inhibition (HCT-116 [14]): Dose-dependent effect; inhibition (HCT-116 [19]): Dose-dependent effect; Activity (HCT-116 [21]): Dose-dependent effect
C=C(C)[C@@H]1CC[C@]2(C(=O)OCC(N)(CO)CO)CC[C@]3(C)[C@H](CC[C@@H]4[C@@]5(C)CC[C@H](OC(C)=O)C(C)(C)[C@@H]5CC[C@]43C)[C@@H]12																	IC50 (A549 [22]): 2500 nM
C=C(C)[C@@H]1CC[C@]2(C(=O)O)CC[C@]3(C)[C@H](CC[C@@H]4[C@@]5(C)C/C(=C\c6ccccc6Br)C(=O)C(C)(C)[C@@H]5CC[C@]43C)[C@@H]12	90	2.497	7.6	6.1	2.464	4.413	86	4.3	19	4.04	81	7.7	80	77	4.698	3.111	
C=C(C)[C@@H]1CC[C@]2(C(=O)O)CC[C@]3(C)[C@H](CC[C@@H]4[C@@]5(C)C/C(=C\c6cccnc6)C(=O)C(C)(C)[C@@H]5CC[C@]43C)[C@@H]12	94	15.15	6.6	3.1	38.46	50.76	96	1.97	100	4.9	97	2.6	97	67	20.4	32.25	
C=C(C)[C@@H]1CC[C@]2(C(=O)O)CC[C@]3(C)[C@H](CC[C@@H]4[C@@]5(C)C/C(=C\c6cccc7ccccc67)C(=O)C(C)(C)[C@@H]5CC[C@]43C)[C@@H]12	90	2.318	5.3	3.09	1.429	1.463	62	8.4	12.3	7.9	64	8.6	67	71	1.555	3.977	
